From PubChem
Rows were chosen to be rich in hits. Some 4.9% of all compounds tested hit in one or more screens of this group.
STAT1 act: STAT1 signaling activators, primary screen, cell-based, HTS, luciferase reporter; NIH 3T3 STAT1-luciferase reporter, IFN-gamma, luminescence; 100% = IFN-gamma alone, no compound; activation (% of control), % at 5.5 µM; 200,000 tested, 2.6% active;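 active means activation above the screen-wide mean activation plus 3 SD, cut at about 130% in these data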;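 further: raw ratio to IFN-gamma control signal so 100% means no change and 0% no light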
STAT3 act: IL-6 driven STAT3 reporter potentiators, primary screen, U3A cells, luciferase, luminescence, MLSCN library | IL-6 STAT3-luciferase reporter; 100% = signal with IL-6 EC80 alone | activation (% of control), % at 5.6 µM | 190,000 tested, 0.91% active;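 active means activation above the screen-wide mean of compound activation plus 3 SD, cut at about 130% in these data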;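 further: 0% = background luminescence of wells with medium and substrate only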
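Material: human U3A cells carrying STAT3-luciferase construct. Measured by: reporter luminescence signal. Timing: compound 1 h, then IL-6 6 h at 37 °C.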
APP 5'UTR act: activators of APP 5'UTR luciferase reporter, primary screen, SH-SY5Y cells; SH-SY5Y APP 5'UTR luciferase reporter, luminescence; zero percent = DMSO vehicle wells; activation, % at 2 µM; 190,000 tested, 1% active; AID 1276, 2008;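 active means activation above a set limit, based on mean plus 3 SD of controls, cut at about 140% in these data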
STAT3 inh: IL-6 driven STAT3 reporter inhibitors, primary screen, U3A cells, luciferase, luminescence, MLSCN library | IL-6 STAT3-luciferase reporter; host cell line lacks STAT1 | inhibition, % at 5.5 µM | 190,000 tested, 0.89% active;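 active means inhibition above the mean inhibition across all screened compounds plus 3 SD, cut at about 44% in these data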;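 further: 0% = DMSO only wells and 100% = 100 µM nifuroxazide control wells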
STAT1 inh: STAT1 signaling inhibitors, primary screen, cell-based, HTS, luciferase reporter; inhibition, % at 5.5 µM; NIH 3T3 STAT1-luciferase reporter, IFN-gamma, luminescence; 200,000 tested, 0.35% active;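 active means inhibition above a set limit, the mean inhibition across all tested compounds plus 3 SD, cut at about 34% in these data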;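 further: 0% = IFN-gamma with DMSO and 100% = IFN-gamma with 300 µM nifuroxazide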
NF-kB neuron act: activators of NF-kB expression in neurons, primary screen, cell-based, HTS. human neuronal cells, NF-kB reporter expression; stronger effect = higher value. fold change at 12.5 µM. 190,000 tested, 1.6% active. AID 1239, 2008; in the data active means fold change above about 3.3
Starred values were filed as active, the others as inactive.

CC(C)Cc1cc(C(=O)Nc2ccc3c(c2)OCO3)no1 was read as STAT1 act 131.8*, STAT3 act 98.7, APP 5'UTR act 48.7, STAT3 inh 0.7, STAT1 inh -37.9 and NF-kB neuron act 2.69.
Screening O=C(Nc1ccc(N2C(=O)C3C4C=CC(C4)C3C2=O)cc1Cl)c1cccs1 (stereo not drawn) returned STAT1 act 116.8, STAT3 act 95.2, APP 5'UTR act 6.4, STAT3 inh 7.9, STAT1 inh -21.2 and NF-kB neuron act 0.9.
For O=C(COC(=O)C1CC(=O)N(Cc2ccccc2)C1)Nc1ccccc1F (stereo not drawn) the results were STAT1 act 91.4, STAT3 act 98.9, APP 5'UTR act 5.7, STAT3 inh 3.7, STAT1 inh 8.5 and NF-kB neuron act 1.09.
For C=CCN1C(=O)CSC1=Nc1ccc(O)cc1 the results were STAT1 act 96.5, STAT3 act 100.3, APP 5'UTR act 1.1, STAT3 inh -0.2, STAT1 inh 3.8 and NF-kB neuron act 3.38*.
Screening CCOCC(=O)Nc1nc2ccc(C)cc2s1 returned STAT1 act 123.8, STAT3 act 76.9, APP 5'UTR act 95.7, STAT3 inh 30.4, STAT1 inh -25.9 and NF-kB neuron act 3.44*.
Screening FC(F)(F)Oc1ccc(Nc2nc3ccccc3o2)cc1 returned STAT1 act 133.8*, STAT3 act 101.9, APP 5'UTR act 76.8, STAT3 inh 2.1, STAT1 inh -38.8 and NF-kB neuron act 1.89.
For CCC(=O)Nc1cccc(C(=O)/C=C/c2ccccc2)c1 the results were STAT1 act 107.8, STAT3 act 101.9, APP 5'UTR act 24.2, STAT3 inh 3.7, STAT1 inh -8.5 and NF-kB neuron act 8.75*.
Screening CCOC(=O)C(C)N1N=C(/C=C/c2ccc(C)cc2)CCC1=O (stereo not drawn) returned STAT1 act 100.7, STAT3 act 102.8, APP 5'UTR act 7.4, STAT3 inh 1.6, STAT1 inh -0.8 and NF-kB neuron act 1.21.
Screening Cc1csc(=N)n1-c1ccc(Cl)cc1 returned STAT1 act 136.7*, STAT3 act 96.5, APP 5'UTR act 34.9, STAT3 inh 7.9, STAT1 inh -40.4 and NF-kB neuron act 2.15.
Screening O=C(Nc1ccc(C(=O)N2CCOCC2)cc1)Nc1ccc(Cl)cc1Cl returned STAT1 act 99.0, STAT3 act 100.2, APP 5'UTR act 13.6, STAT3 inh 2.0, STAT1 inh 1.6 and NF-kB neuron act 0.82.
For COc1ccccc1CC(=O)NNS(=O)(=O)c1ccc([N+](=O)[O-])cc1 the results were STAT1 act 102.0, STAT3 act 106.9, APP 5'UTR act 11.3, STAT3 inh -3.4, STAT1 inh -3.8 and NF-kB neuron act 1.06.
For CCOc1cccc(SCc2noc(C(=O)NCC3CCCO3)c2C(=O)O)c1 (stereo not drawn) the results were STAT1 act 98.6, STAT3 act 107.2, APP 5'UTR act -10.8, STAT3 inh -7.7, STAT1 inh 1.6 and NF-kB neuron act 0.96.
Screening CC(C)OCCCNC(=O)C(NS(=O)(=O)c1ccc2c(c1)c(=O)n(C)c(=O)n2C)c1ccccc1 (stereo not drawn) returned STAT1 act 100.6, STAT3 act 102.0, APP 5'UTR act 1.5, STAT3 inh -0.2, STAT1 inh -1.1 and NF-kB neuron act 1.03.
For Cc1cnc(NC(=O)COc2ccccc2Cl)s1 the results were STAT1 act 44.5, STAT3 act 26.2, APP 5'UTR act 100.3, STAT3 inh 92.3*, STAT1 inh 60.8* and NF-kB neuron act 1.09.
Screening O=c1[nH]c(=O)n(Cc2ccco2)c2c1C(C(F)(F)F)(C(F)(F)F)N=C(c1ccc(F)cc1)N2 returned STAT1 act 58.7, STAT3 act 60.3, APP 5'UTR act -32.6, STAT3 inh 50.6*, STAT1 inh 44.9* and NF-kB neuron act 0.99.
`N#C/C(=C\c1cccs1)C(=O)NCc1ccccc1` gave STAT1 act 104.1, STAT3 act 98.9, APP 5'UTR act 7.8, STAT3 inh -0.1, STAT1 inh -4.4 and NF-kB neuron act 1.35.
